Assay results reported in ChEMBL document CHEMBL1149790, “Synthesis of some novel thiourea derivatives obtained from 5-[(4-aminophenoxy)methyl]-4-alkyl/aryl-2,4-dihydro-3H-1,2,4-triazole-3-thiones and evaluation as antiviral/anti-HIV and anti-tuberculosis agents” (Eur J Med Chem, 2008).
Converted amounts (≈) assume the structure as drawn. The source made the active and inactive calls. No cut-off for these calls is given here.

Key:
[1] = test system: Vesicular stomatitis virus; assay: Antiviral activity against in Vesicular stomatitis virus in human E6SM cells assessed as reduction of virus-induced cytopathogenicity; format: functional
Procedure, shortened: (§1)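 Confluent cell monolayers (E6SM, HEL, HeLa or Vero, per line) inoculated with 100 CCID50 virus; 1 h adsorption, residual virus removed, then incubated with compound at 400, 200, 100 … µg/ml. Cytopathicity scored once complete in untreated virus controls; MIC = concentration inhibiting virus-induced cytopathicity.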

Human alphaherpesvirus 2 [2] = assay: Antiviral activity against HSV2 G in human E6SM cells assessed as reduction of virus-induced cytopathogenicity; format: functional; conditions: Human alphaherpesvirus 2, G; procedure, shortened: as §1
[3] = test system: Mammalian orthoreovirus 1; assay: Antiviral activity against Reo virus 1 in african green monkey Vero cells assessed as reduction of virus-induced cytopathogenicity; format: functional; procedure, shortened: as §1
[4] = test system: Human immunodeficiency virus 1; assay: Antiviral activity against HIV1 3B in human MT4 cells assessed as protection against virus-induced cytopathogenicity by MTT assay; format: functional, organism-based; design: Activity: concentration or dose not given beside the values; conditions: for IC50: Human immunodeficiency virus 1, 3B, MT4
Procedure, shortened: (§2)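 MT-4 cells at 6 × 10⁵ cells/ml infected with HIV-1 IIIB or HIV-2 ROD at 100–300 CCID50; compounds in serial five-fold dilutions, triplicate mock- and virus-infected wells. MTT viability read at 540 and 690 nm after 5 days, median OD of three wells; EC50 = 50% protection from viral cytopathic effect.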

[5] = Cytotoxicity against human HEL cells assessed as reduction of cell growth; format: cell-based
Procedure, shortened: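 HEL cells; CC50 = compound concentration reducing cell growth by 50%.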

Sindbis virus = assay: Antiviral activity against Sindbis virus in african green monkey Vero cells assessed as reduction of virus-induced cytopathogenicity; format: functional; procedure, shortened: as §1
Coxsackievirus B4 [6] = assay: Antiviral activity against Coxsackie virus B4 in human HeLa cells assessed as inhibition of virus-induced cytopathogenicity; format: functional; conditions: Enterovirus B; procedure, shortened: as §1
Human respirovirus 3 = assay: Antiviral activity against Parainfluenza 3 virus in african green monkey Vero cells assessed as reduction of virus-induced cytopathogenicity; format: functional; procedure, shortened: as §1
[7] = Cytotoxicity against human MT4 cells by MTT assay; format: cell-based
Procedure, shortened: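 Mock-infected MT-4 cells (6 × 10⁵ cells/ml) with serial five-fold compound dilutions in triplicate; MTT reduction read at 540 and 690 nm after 5 days, median OD of three wells; CC50 = concentration reducing OD540 of mock-infected control by 50%.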

[8] = test system: Human immunodeficiency virus 2; assay: Antiviral activity against HIV2 ROD in human MT4 cells assessed as protection against virus-induced cytopathogenicity by MTT assay; format: functional, organism-based; design: Activity: concentration or dose not given beside the values; conditions: for IC50: Human immunodeficiency virus 2, ROD, MT4; procedure, shortened: as §2
[9] = test system: Respiratory syncytial virus; assay: Antiviral activity against respiratory syncytial virus in human HeLa cells assessed as inhibition of virus-induced cytopathogenicity; format: functional; procedure, shortened: as §1
[10] = Cytotoxicity against human HeLa cells; format: cell-based
Procedure, shortened: (§3)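 Uninfected cell cultures exposed to test compounds alongside antiviral assays; minimum cytotoxic concentration (MCC) = concentration causing a microscopically detectable alteration of cell morphology.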

Human alphaherpesvirus 1 [11] = assay: Antiviral activity against HSV1 KOS in human HEL cells assessed as reduction of virus-induced cytopathogenicity; format: functional; conditions: Human alphaherpesvirus 1, KOS; procedure, shortened: as §1
Human betaherpesvirus 5 [12] = assay: Antiviral activity against human cytomegalovirus Davis infected HEL cells assessed as reduction in virus plaque formation; format: functional, organism-based; conditions: Human betaherpesvirus 5, Davis
Human alphaherpesvirus 1 [13] = assay: Antiviral activity against thymidine kinase deficient and acyclovir resistant HSV1 KOS in human HEL cells assessed as reduction of virus-induced cytopathogenicity; format: functional; conditions: Human alphaherpesvirus 1, KOS; procedure, shortened: as §1
Vero = assay: Cytotoxicity against african green monkey Vero cells; format: cell-based; conditions: chlorocebus sabaeus; procedure, shortened: as §3
Human alphaherpesvirus 3 [14] = assay: Antiviral activity against TK- VZV 07/1 infected HEL cells assessed as reduction in virus plaque formation; format: functional, organism-based; conditions: Human alphaherpesvirus 3, 07/1, HEL
Human alphaherpesvirus 3 [15] = assay: Antiviral activity against TK+ VZV OKA infected HEL cells assessed as reduction in virus plaque formation; format: functional, organism-based; conditions: Human alphaherpesvirus 3, OKA
[16] = test system: Mycobacterium tuberculosis; assay: Antitubercular activity against Mycobacterium tuberculosis H37Rv at 6.25 ug/ml by MABA assay; format: functional
Human alphaherpesvirus 1 [17] = assay: Antiviral activity against HSV1 KOS in human E6SM cells assessed as reduction of virus-induced cytopathogenicity; format: functional; conditions: Human alphaherpesvirus 1, KOS; procedure, shortened: as §1
Human alphaherpesvirus 1 [18] = assay: Antiviral activity against thymidine kinase deficient and acyclovir resistant HSV1 KOS in human E6SM cells assessed as reduction of virus-induced cytopathogenicity; format: functional; conditions: Human alphaherpesvirus 1, KOS; procedure, shortened: as §1
Human betaherpesvirus 5 [19] = assay: Antiviral activity against human cytomegalovirus AD169 infected HEL cells assessed as reduction in virus plaque formation; format: functional, organism-based; conditions: Human betaherpesvirus 5, AD169, HEL
Coxsackievirus B4 [20] = assay: Antiviral activity against Coxsackie virus B4 in african green monkey Vero cells assessed as reduction of virus-induced cytopathogenicity; format: functional; conditions: Enterovirus B; procedure, shortened: as §1
Punta Toro virus = assay: Antiviral activity against Punta Toro virus in african green monkey Vero cells assessed as reduction of virus-induced cytopathogenicity; format: functional; procedure, shortened: as §1
[21] = test system: Vesicular stomatitis virus; assay: Antiviral activity against in Vesicular stomatitis virus in human HEL cells assessed as reduction of virus-induced cytopathogenicity; format: functional; procedure, shortened: as §1
[22] = test system: Vesicular stomatitis virus; assay: Antiviral activity against vesicular stomatitis virus in human HeLa cells assessed as inhibition of virus-induced cytopathogenicity; format: functional; procedure, shortened: as §1
[23] = Cytotoxicity against human HEL cells assessed as alteration of cell morphology; format: cell-based; procedure, shortened: as §3
[24] = Cytotoxicity against human E6SM cells; format: cell-based; conditions: E6SM cells; procedure, shortened: as §3
Human alphaherpesvirus 2 [25] = assay: Antiviral activity against HSV2 G in human HEL cells assessed as reduction of virus-induced cytopathogenicity; format: functional; conditions: Human alphaherpesvirus 2, G; procedure, shortened: as §1

Row | SMILES | MIC [1] | MIC (Human alphaherpesvirus 2 [2]) | MIC [3] | Activity [4] | IC50 [4] | CC50 [5] | MIC (Sindbis virus) | MIC (Coxsackievirus B4 [6]) | MIC (Human respirovirus 3) | CC50 [7] | Activity [8] | IC50 [8] | MIC [9] | MCC [10] | MIC (Human alphaherpesvirus 1 [11]) | EC50 (Human betaherpesvirus 5 [12]) | MIC (Human alphaherpesvirus 1 [13]) | Activity (Vero) | EC50 (Human alphaherpesvirus 3 [14]) | EC50 (Human alphaherpesvirus 3 [15]) | further results
1 | CNC(=S)Nc1ccc(OCc2n[nH]c(=S)n2C)cc1 | > 400 µg/mL | 240 µg/mL (≈ 776 µM) | > 80 µg/mL | 1% | > 112 µg/mL | > 50 µg/mL | > 80 µg/mL | > 400 µg/mL | > 80 µg/mL | ≥ 112 µg/mL | 1% | > 125 µg/mL | > 400 µg/mL | > 400 µg/mL | > 400 µg/mL | > 100 µg/mL | > 400 µg/mL | 400 µg/mL | > 100 µg/mL | > 100 µg/mL | Activity [16]: inactive; MIC (Human alphaherpesvirus 1 [17]): > 400 µg/mL; MIC (Human alphaherpesvirus 1 [18]): > 400 µg/mL; EC50 (Human betaherpesvirus 5 [19]): > 100 µg/mL; MIC (Coxsackievirus B4 [20]): > 80 µg/mL; MIC (Punta Toro virus): > 80 µg/mL; MIC [21]: > 400 µg/mL; MIC [22]: > 400 µg/mL; MCC [23]: > 400 µg/mL; MCC [24]: > 400 µg/mL; MIC (Human alphaherpesvirus 2 [25]): 240 µg/mL (≈ 776 µM)
2 | CCNC(=S)Nc1ccc(OCc2n[nH]c(=S)n2C)cc1 | > 400 µg/mL | 240 µg/mL (≈ 742 µM) | > 80 µg/mL | 1.5% | > 107 µg/mL | > 50 µg/mL | > 80 µg/mL | > 80 µg/mL | > 80 µg/mL | ≥ 107 µg/mL | 2% | > 125 µg/mL | > 80 µg/mL | 400 µg/mL | > 400 µg/mL | > 100 µg/mL | 240 µg/mL (≈ 742 µM) | 400 µg/mL | > 100 µg/mL | > 100 µg/mL | Activity [16]: inactive; MIC (Human alphaherpesvirus 1 [17]): > 400 µg/mL; MIC (Human alphaherpesvirus 1 [18]): 240 µg/mL (≈ 742 µM); EC50 (Human betaherpesvirus 5 [19]): > 100 µg/mL; MIC (Coxsackievirus B4 [20]): > 80 µg/mL; MIC (Punta Toro virus): > 80 µg/mL; MIC [21]: > 400 µg/mL; MIC [22]: > 80 µg/mL; MCC [23]: > 400 µg/mL; MCC [24]: > 400 µg/mL; MIC (Human alphaherpesvirus 2 [25]): 240 µg/mL (≈ 742 µM)
3 | C=CCn1c(COc2ccc(NC(=S)Nc3ccccc3)cc2)n[nH]c1=S | 80 µg/mL (≈ 201 µM) | > 80 µg/mL | > 16 µg/mL | 19% | > 20.2 µg/mL | 42 µg/mL (≈ 106 µM) | > 16 µg/mL | > 16 µg/mL | > 16 µg/mL | 23.2 µg/mL (≈ 58.4 µM) | 22.5% | > 20.3 µg/mL | > 16 µg/mL | 80 µg/mL | > 80 µg/mL | 45 µg/mL (≈ 113 µM) | > 80 µg/mL | 80 µg/mL | 26.8 µg/mL (≈ 67.4 µM) | 9.9 µg/mL (≈ 24.9 µM) | inhibition at 6.25 µg/mL [16]: 79%; MIC (Human alphaherpesvirus 1 [17]): > 80 µg/mL; MIC (Human alphaherpesvirus 1 [18]): > 80 µg/mL; EC50 (Human betaherpesvirus 5 [19]): 45 µg/mL (≈ 113 µM); MIC (Coxsackievirus B4 [20]): 16 µg/mL (≈ 40.2 µM); MIC (Punta Toro virus): > 16 µg/mL; MIC [21]: 80 µg/mL (≈ 201 µM); MIC [22]: > 16 µg/mL; MCC [23]: 400 µg/mL; MCC [24]: 400 µg/mL; MIC (Human alphaherpesvirus 2 [25]): > 80 µg/mL
4 | C=CCNC(=S)Nc1ccc(OCc2n[nH]c(=S)n2CC)cc1 | > 400 µg/mL | 240 µg/mL (≈ 687 µM) | > 80 µg/mL | 3% | > 72.3 µg/mL | > 50 µg/mL | 48 µg/mL (≈ 137 µM) | > 80 µg/mL | > 80 µg/mL | 75.9 µg/mL (≈ 217 µM) | 2% | > 71.4 µg/mL | > 80 µg/mL | 400 µg/mL | > 400 µg/mL | 45 µg/mL (≈ 129 µM) | 240 µg/mL (≈ 687 µM) | 400 µg/mL | 42 µg/mL (≈ 120 µM) | 41 µg/mL (≈ 117 µM) | inhibition at 6.25 µg/mL [16]: 75%; MIC (Human alphaherpesvirus 1 [17]): > 400 µg/mL; MIC (Human alphaherpesvirus 1 [18]): 240 µg/mL (≈ 687 µM); EC50 (Human betaherpesvirus 5 [19]): 45 µg/mL (≈ 129 µM); MIC (Coxsackievirus B4 [20]): 48 µg/mL (≈ 137 µM); MIC (Punta Toro virus): > 80 µg/mL; MIC [21]: > 400 µg/mL; MIC [22]: > 80 µg/mL; MCC [23]: > 400 µg/mL; MCC [24]: > 400 µg/mL; MIC (Human alphaherpesvirus 2 [25]): 240 µg/mL (≈ 687 µM)
